According to ChEMBL document CHEMBL1154674, “Synthesis and evaluation of three 18F-labeled aminophenylbenzothiazoles as amyloid imaging agents” (J Med Chem, 2009):
Blank lines part the entries; values can stand above or below the compound they belong to.

What was measured:
Assay type in all cases: ADME, organism-based, Macaca mulatta
[1] = Drug level in normal rhesus monkey frontal cortex assessed as standard uptake value at 96.3 MBq, iv after 125 mins by microPET; details: in vivo
[2] = Drug level in normal rhesus monkey parietal cortex assessed as standard uptake value at 96.3 MBq, iv after 2.5 mins by microPET; details: in vivo
[3] = Drug level in normal rhesus monkey white matter assessed as standard uptake value at 96.3 MBq, iv after 4.5 mins by microPET; details: in vivo, 0.075 h
[4] = Drug level in normal rhesus monkey thalamus assessed as standard uptake value at 96.3 MBq, iv after 42.5 mins by microPET; details: in vivo
[5] = Drug level in normal rhesus monkey parietal cortex assessed as standard uptake value at 96.3 MBq, iv after 10 mins by microPET; details: in vivo
[6] = Drug level in normal rhesus monkey parietal cortex assessed as standard uptake value at 96.3 MBq, iv after 32.5 mins by microPET; details: in vivo
[7] = Drug level in normal rhesus monkey thalamus assessed as standard uptake value at 96.3 MBq, iv after 10 mins by microPET; details: in vivo
[8] = Drug level in normal rhesus monkey pons assessed as standard uptake value at 96.3 MBq, iv after 155 mins by microPET; details: in vivo
[9] = Drug level in normal rhesus monkey parietal cortex assessed as standard uptake value at 96.3 MBq, iv after 27.5 mins by microPET; details: in vivo
[10] = Drug level in normal rhesus monkey frontal cortex assessed as standard uptake value at 96.3 MBq, iv after 32.5 mins by microPET; details: in vivo
[11] = Drug level in normal rhesus monkey parietal cortex assessed as standard uptake value at 96.3 MBq, iv after 6 mins by microPET; details: in vivo, 0.1 h
[12] = Drug level in normal rhesus monkey frontal cortex assessed as standard uptake value at 109.4 MBq, iv after 15.5 mins by microPET; details: in vivo
[13] = Drug level in normal rhesus monkey pons assessed as standard uptake value at 109.4 MBq, iv after 63 mins by microPET; details: in vivo, 1.05 h
[14] = Drug level in normal rhesus monkey frontal cortex assessed as standard uptake value at 109.4 MBq, iv after 93 mins by microPET; details: in vivo, 1.55 h
[15] = Drug level in normal rhesus monkey thalamus assessed as standard uptake value at 109.4 MBq, iv after 22.5 mins by microPET; details: in vivo, 0.375 h
[16] = Drug level in normal rhesus monkey white matter assessed as standard uptake value at 109.4 MBq, iv after 52.5 mins by microPET; details: in vivo, 0.875 h
[17] = Drug level in normal rhesus monkey parietal cortex assessed as standard uptake value at 109.4 MBq, iv after 32.5 mins by microPET; details: in vivo
[18] = Drug level in normal rhesus monkey thalamus assessed as standard uptake value at 109.4 MBq, iv after 47.5 mins by microPET; details: in vivo
[19] = Drug level in normal rhesus monkey white matter assessed as standard uptake value at 109.4 MBq, iv after 32.5 mins by microPET; details: in vivo
[20] = Drug level in normal rhesus monkey cerebellum assessed as standard uptake value at 81.2 MBq, iv after 85 mins by microPET; details: in vivo
Method in brief: (§1)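 One normal rhesus monkey, each tracer given iv via the vena saphena (81.2, 96.3 or 109.4 MBq), with 1 day between tracer injections. Dynamic brain μPET over 180 min used frames of 5 × 60 s, 5 × 120 s, 9 × 300 s and 12 × 600 s. Images were reconstructed by filtered back projection with a RAMP filter. Regional time-activity curves were expressed as SUV.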

[21] = Drug level in normal rhesus monkey cerebellum assessed as standard uptake value at 81.2 MBq, iv after 17.5 mins by microPET; details: in vivo; method in brief: as §1
[22] = Drug level in normal rhesus monkey cerebellum assessed as standard uptake value at 81.2 MBq, iv after 22.5 mins by microPET; details: in vivo, 0.375 h; method in brief: as §1
[23] = Drug level in normal rhesus monkey thalamus assessed as standard uptake value at 81.2 MBq, iv after 145 mins by microPET; details: in vivo
[24] = Drug level in normal rhesus monkey parietal cortex assessed as standard uptake value at 81.2 MBq, iv after 105 mins by microPET; details: in vivo, 1.75 h
[25] = Drug level in normal rhesus monkey white matter assessed as standard uptake value at 81.2 MBq, iv after 145 mins by microPET; details: in vivo
[26] = Drug level in normal rhesus monkey cerebellum assessed as standard uptake value at 81.2 MBq, iv after 135 mins by microPET; details: in vivo, 2.25 h; method in brief: as §1
[27] = Drug level in normal rhesus monkey cerebellum assessed as standard uptake value at 81.2 MBq, iv after 175 mins by microPET; details: in vivo; method in brief: as §1
[28] = Drug level in normal rhesus monkey white matter assessed as standard uptake value at 81.2 MBq, iv after 75 mins by microPET; details: in vivo, 1.25 h
[29] = Drug level in normal rhesus monkey parietal cortex assessed as standard uptake value at 81.2 MBq, iv after 27.5 mins by microPET; details: in vivo
[30] = Drug level in normal rhesus monkey parietal cortex assessed as standard uptake value at 81.2 MBq, iv after 2.5 mins by microPET; details: in vivo
[31] = Drug level in normal rhesus monkey parietal cortex assessed as standard uptake value at 81.2 MBq, iv after 6 mins by microPET; details: in vivo, 0.1 h
[32] = Drug level in normal rhesus monkey white matter assessed as standard uptake value at 152.9 MBq, iv after 3.5 mins by microPET; details: in vivo
[33] = Drug level in normal rhesus monkey thalamus assessed as standard uptake value at 152.9 MBq, iv after 17.5 mins by microPET; details: in vivo
[34] = Drug level in normal rhesus monkey white matter assessed as standard uptake value at 152.9 MBq, iv after 47.5 mins by microPET; details: in vivo
[35] = Drug level in normal rhesus monkey parietal cortex assessed as standard uptake value at 152.9 MBq, iv after 57.5 mins by microPET; details: in vivo
[36] = Drug level in normal rhesus monkey parietal cortex assessed as standard uptake value at 152.9 MBq, iv after 8 mins by microPET; details: in vivo
[37] = Drug level in normal rhesus monkey cerebellum assessed as standard uptake value at 152.9 MBq, iv after 85 mins by microPET; details: in vivo
Method in brief: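 One normal rhesus monkey, tracer given iv via the vena saphena (152.9 MBq), with at least 1 day between tracer injections. Dynamic brain μPET over 90 min used frames of 5 × 60 s, 5 × 120 s, 9 × 300 s and 3 × 600 s. Images were reconstructed by filtered back projection with a RAMP filter. Regional time-activity curves were expressed as SUV.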

[38] = Drug level in normal rhesus monkey white matter assessed as standard uptake value at 152.9 MBq, iv after 12 mins by microPET; details: in vivo, 0.2 h

SUV [1]: 1.54
SUV [2]: 2
SUV [3]: 1.22
SUV [4]: 2.46
SUV [5]: 2.26
SUV [6]: 1.9
SUV [7]: 2.12
SUV [8]: 1.87
SUV [9]: 1.99
SUV [10]: 2.14
SUV [11]: 2.16
Compound: CN(C)c1ccc2nc(-c3ccc([18F])cc3)sc2c1

SUV [12]: 5.08
SUV [13]: 4.75
SUV [14]: 4.25
SUV [15]: 5.55
SUV [16]: 3.54
SUV [17]: 4.8
SUV [18]: 5.56
SUV [19]: 3.36
Compound: Nc1ccc2nc(-c3ccc([18F])cc3)sc2c1

SUV [20]: 1.864
SUV [21]: 2.753
SUV [22]: 2.518
SUV [23]: 4.916
SUV [24]: 2.784
SUV [25]: 3.888
SUV [26]: 1.594
SUV [27]: 1.384
SUV [28]: 3.823
SUV [29]: 4.303
SUV [30]: 4.252
SUV [31]: 4.972
Compound: CNc1ccc2nc(-c3ccc([18F])cc3)sc2c1

SUV [32]: 1.053
SUV [33]: 2.159
SUV [34]: 0.943
SUV [35]: 0.742
SUV [36]: 2.207
SUV [37]: 0.685
SUV [38]: 1.434
Compound: [11CH3]Nc1ccc(-c2nc3ccc(O)cc3s2)cc1 [PITTSBURGH COMPOUND B]
